Data published in ChEMBL document CHEMBL1156993, “Benzyl prolinate derivatives as novel selective KCC2 blockers” (Bioorg Med Chem Lett, 2010).
Converted amounts (≈) assume the structure as drawn. The source made the active and inactive calls. No cut-off for these calls is given here.

Tested on: not listed separately
Assay: AUC in Wistar rat at 6 mg/kg, po
Assay type: ADME, organism-based
Design: dose 6 mg/kg, route oral
Settings: plasma
Method in brief: (§1)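 Male Wistar rats are dosed at 1 mg/kg iv for half-life and clearance, and at 6 mg/kg po for AUC, Cmax and oral bioavailability.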

Row | SMILES | AUC
1 | CC(=O)N1CCCC1(Cc1ccccc1)C(=O)OCc1ccccc1 (racemic) | 8.6 ng·h/mL

Tested on: not listed separately
Assay: Cmax in Wistar rat at 6 mg/kg, po
Assay type: ADME, organism-based
Design: dose 6 mg/kg, route oral
Settings: in vivo
Method in brief: as §1

Row | SMILES | Cmax
2 | CC(=O)N1CCCC1(Cc1ccccc1)C(=O)OCc1ccccc1 (racemic) | 0.0119 µg/mL

Tested on: not listed separately
Assay: Intrinsic clearance in rat microsomes assessed per mg of protein
Assay type: ADME, Microsome
Settings: not given

Row | CL | microsomal CLint | SMILES
3 | 392 µL/min/mg |  | CC(=O)N1CCCC1(Cc1ccccc1)C(=O)OCc1ccccc1 (single isomer, unassigned; (-))
4 |  | 123 µL/min/mg | CC(=O)N1CCCC1(Cc1ccc(C#N)cc1)C(=O)OCc1ccccc1 (centres undefined)
5 |  | 128 µL/min/mg | CC(=O)N1CCCC1(Cc1ccc(C(F)(F)F)cc1)C(=O)OCc1ccccc1 (centres undefined)
6 |  | 333 µL/min/mg | COc1ccc(CC2(C(=O)OCc3ccccc3)CCCN2C(C)=O)cc1 (centres undefined)
7 |  | 385 µL/min/mg | CC(=O)N1CCCC1(Cc1ccccc1)C(=O)OCc1ccccc1 (racemic)

More lines, now with the values behind:

Row | SMILES | CL | microsomal CLint
8 | CC(=O)N1CCCC1(Cc1cccc(S(C)(=O)=O)c1)C(=O)OCc1ccccc1 (centres undefined) |  | 107 µL/min/mg
9 | CC(=O)N1CCCC1(CC1CCCCC1)C(=O)OCc1ccccc1 (centres undefined) |  | 382 µL/min/mg
10 | CC(=O)N1CCCC1(Cc1ccc(F)c(C(F)(F)F)c1)C(=O)OCc1ccccc1 (centres undefined) |  | 356 µL/min/mg
11 | CS(=O)(=O)N1CCCC1(Cc1ccccc1)C(=O)OCc1ccccc1 (centres undefined) |  | 400 µL/min/mg

Tested on: Mus musculus
Assay: Anticonvulsant activity in audiogenic mouse epilepsy model assessed as inhibition of sound-induced tonic convulsion phase of seizure up to 75 mg/kg, ip pretreated 5 mins before acoustic stimulation
Assay type: functional, organism-based
Design: dose 75 mg/kg
Settings: not given
Method in brief: (§2)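 Mice are pre-selected as responders in a first acoustic challenge (85 dB, 30 s). Wild running, clonic and tonic phases are scored. The next day, compound is given ip 5 min before the same stimulus. The proportion of mice protected against each of the three phases is calculated per group, with N = 10 per dose.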

Row | SMILES | Activity
12 | CC(=O)N1CCCC1(Cc1ccc(S(C)(=O)=O)cc1)C(=O)OCc1ccccc1 (stereo in doubt; 13) | inactive

Biological target: T1, Solute carrier family 12 member 5 (Rattus norvegicus, UniProt Q63633)
T1 sequence (Q63633 whole entry): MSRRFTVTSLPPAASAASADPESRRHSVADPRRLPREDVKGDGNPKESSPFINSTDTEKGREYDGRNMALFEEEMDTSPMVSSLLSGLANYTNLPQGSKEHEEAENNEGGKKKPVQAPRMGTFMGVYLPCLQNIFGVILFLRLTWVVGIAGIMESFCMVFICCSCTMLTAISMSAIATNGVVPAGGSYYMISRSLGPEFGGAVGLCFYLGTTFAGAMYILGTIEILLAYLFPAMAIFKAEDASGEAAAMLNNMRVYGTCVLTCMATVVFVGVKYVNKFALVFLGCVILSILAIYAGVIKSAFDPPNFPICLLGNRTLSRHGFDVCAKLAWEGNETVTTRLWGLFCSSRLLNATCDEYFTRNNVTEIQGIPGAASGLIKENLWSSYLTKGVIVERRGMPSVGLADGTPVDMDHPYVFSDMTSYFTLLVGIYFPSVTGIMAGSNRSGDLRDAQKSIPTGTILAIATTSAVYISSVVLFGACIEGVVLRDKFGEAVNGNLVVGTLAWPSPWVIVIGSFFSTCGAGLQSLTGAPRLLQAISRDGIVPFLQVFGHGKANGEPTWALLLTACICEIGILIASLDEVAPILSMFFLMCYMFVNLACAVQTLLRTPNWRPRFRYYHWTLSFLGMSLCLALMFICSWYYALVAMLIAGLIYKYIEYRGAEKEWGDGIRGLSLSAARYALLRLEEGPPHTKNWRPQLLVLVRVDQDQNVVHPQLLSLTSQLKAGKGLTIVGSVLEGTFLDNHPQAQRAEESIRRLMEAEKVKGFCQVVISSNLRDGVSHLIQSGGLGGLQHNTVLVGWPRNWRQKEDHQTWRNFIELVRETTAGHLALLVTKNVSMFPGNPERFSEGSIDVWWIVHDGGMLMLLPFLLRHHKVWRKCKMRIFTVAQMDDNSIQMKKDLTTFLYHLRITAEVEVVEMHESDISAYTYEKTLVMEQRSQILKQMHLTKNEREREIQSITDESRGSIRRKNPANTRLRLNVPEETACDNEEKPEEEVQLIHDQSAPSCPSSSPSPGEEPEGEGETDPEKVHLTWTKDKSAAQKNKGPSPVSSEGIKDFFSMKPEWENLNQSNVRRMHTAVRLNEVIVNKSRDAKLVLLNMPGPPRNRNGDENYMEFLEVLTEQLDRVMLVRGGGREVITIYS
Assay: Antagonist activity of rat KCC2 transporter expressed in human SK-Hep cells assessed as inhibition of N-ethylmaleimide-mediated Rb+ influx after 10 mins by atomic absorption spectroscopy
Assay type: functional, cell-based
Settings: not given
Method in brief: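 Rat KCC2 stably expressed in a selected clone. The co-transporter is activated with N-ethylmaleimide in the presence of the test compound, and Rb+ influx is started by adding 5 mM RbCl to the extracellular medium. Influx is stopped after 10 min by repeated washes. Intracellular Rb+ is measured by atomic absorption spectroscopy, and IC50 is reported.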

Row | IC50 | SMILES
13 | 50 µM | CC(=O)N1CCCC1(Cc1ccccc1)C(=O)OCc1ccccc1 (single isomer, unassigned; (-))
14 | 0.16 µM | CC(=O)N1CCCC1(Cc1ccc(C#N)cc1)C(=O)OCc1ccccc1 (centres undefined)
15 | 2 µM | CC(=O)N1CCCC1(Cc1ccncc1)C(=O)OCc1ccccc1 (centres undefined)
16 | 0.63 µM | CC(=O)N1CCCC1(Cc1ccc(C(F)(F)F)cc1)C(=O)OCc1ccccc1 (centres undefined)
17 | 0.4 µM | COc1ccc(CC2(C(=O)OCc3ccccc3)CCCN2C(C)=O)cc1 (centres undefined)
18 | 0.79 µM | CC(=O)N1CCCC1(Cc1ccccc1)C(=O)OCc1ccccc1 (racemic)

The remaining lines, values behind:

Row | SMILES | IC50
19 | CC(=O)N1CCCC1(Cc1cccc(S(C)(=O)=O)c1)C(=O)OCc1ccccc1 (centres undefined) | 0.25 µM
20 | CC(=O)N1CCCC1(CC1CCCCC1)C(=O)OCc1ccccc1 (centres undefined) | 1 µM
21 | CC(=O)N1CCCC1(Cc1ccc(F)c(C(F)(F)F)c1)C(=O)OCc1ccccc1 (centres undefined) | 0.06 µM
22 | CS(=O)(=O)N1CCCC1(Cc1ccccc1)C(=O)OCc1ccccc1 (centres undefined) | 1.6 µM

Tested on: not listed separately
Assay: Half life in Wistar rat at 1 mg/kg, iv
Assay type: ADME, organism-based
Design: dose 1 mg/kg, route intravenous
Settings: in vivo
Method in brief: as §1

Row | SMILES | half-life
23 | CC(=O)N1CCCC1(Cc1ccccc1)C(=O)OCc1ccccc1 (racemic) | 2.4 h

Tested on: Mus musculus
Assay: Anticonvulsant activity in audiogenic mouse epilepsy model assessed as inhibition of sound-induced wild running phase of seizure up to 75 mg/kg, ip pretreated 5 mins before acoustic stimulation
Assay type: functional, organism-based
Design: dose 75 mg/kg
Settings: not given
Method in brief: as §2

Row | SMILES | Activity
24 | CC(=O)N1CCCC1(Cc1ccc(S(C)(=O)=O)cc1)C(=O)OCc1ccccc1 (stereo in doubt; 13) | inactive

Tested on: not listed separately
Assay: Aqueous solubility in PBS buffer at pH 7.4
Assay type: physicochemical
Settings: not given

Row | solubility | SMILES
25 | 20 µg/mL (≈ 55.2 µM) | CC(=O)N1CCCC1(Cc1ccc(C#N)cc1)C(=O)OCc1ccccc1 (centres undefined)
26 | 2 µg/mL (≈ 4.93 µM) | CC(=O)N1CCCC1(Cc1ccc(C(F)(F)F)cc1)C(=O)OCc1ccccc1 (centres undefined)
27 | 10 µg/mL (≈ 27.2 µM) | COc1ccc(CC2(C(=O)OCc3ccccc3)CCCN2C(C)=O)cc1 (centres undefined)
28 | 2 µg/mL (≈ 5.93 µM) | CC(=O)N1CCCC1(Cc1ccccc1)C(=O)OCc1ccccc1 (racemic)

The remaining lines, values behind:

Row | SMILES | solubility
29 | CC(=O)N1CCCC1(CC1CCCCC1)C(=O)OCc1ccccc1 (centres undefined) | 3 µg/mL (≈ 8.73 µM)
30 | CC(=O)N1CCCC1(Cc1ccc(F)c(C(F)(F)F)c1)C(=O)OCc1ccccc1 (centres undefined) | 0.5 µg/mL (≈ 1.18 µM)
31 | CS(=O)(=O)N1CCCC1(Cc1ccccc1)C(=O)OCc1ccccc1 (centres undefined) | 1 µg/mL (≈ 2.68 µM)

Tested on: not listed separately
Assay: Intrinsic clearance in rat hepatocytes assessed per 10^6 cells
Settings: not given

Row | hepatocyte CLint | SMILES
32 | 31 µL/min/1e6 cells | CC(=O)N1CCCC1(Cc1ccc(C#N)cc1)C(=O)OCc1ccccc1 (centres undefined)
33 | 20 µL/min/1e6 cells | CC(=O)N1CCCC1(Cc1ccc(C(F)(F)F)cc1)C(=O)OCc1ccccc1 (centres undefined)
34 | 23 µL/min/1e6 cells | COc1ccc(CC2(C(=O)OCc3ccccc3)CCCN2C(C)=O)cc1 (centres undefined)
35 | 28 µL/min/1e6 cells | CC(=O)N1CCCC1(Cc1ccccc1)C(=O)OCc1ccccc1 (racemic)

The next lines start with the molecule.

Row | SMILES | hepatocyte CLint
36 | CC(=O)N1CCCC1(Cc1cccc(S(C)(=O)=O)c1)C(=O)OCc1ccccc1 (centres undefined) | 24 µL/min/1e6 cells
37 | CC(=O)N1CCCC1(Cc1ccc(F)c(C(F)(F)F)c1)C(=O)OCc1ccccc1 (centres undefined) | 20 µL/min/1e6 cells
38 | CS(=O)(=O)N1CCCC1(Cc1ccccc1)C(=O)OCc1ccccc1 (centres undefined) | 23 µL/min/1e6 cells

Tested on: not listed separately
Assay: Oral bioavailability in Wistar rat at 6 mg/kg
Assay type: ADME, organism-based
Settings: in vivo
Method in brief: as §1

Row | SMILES | bioavailability
39 | CC(=O)N1CCCC1(Cc1ccccc1)C(=O)OCc1ccccc1 (racemic) | 0.5%

Tested on: not listed separately
Assay: Antagonist activity to dog NKCC1 transporter expressed in MDCK cells assessed as inhibition of Cl- free medium-stimulated Rb+ influx at 100 uM after 45 mins by atomic absorption spectroscopy
Assay type: functional, Canis lupus familiaris
Settings: not given
Method in brief: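 MDCK cells express endogenous canine NKCC1. NKCC1 is activated by incubating the cells for 2 h in Cl−-free medium. Rb+ influx is then stimulated for 45 min by adding 20 mM RbCl to the extracellular solution. Intracellular Rb+ is quantified by atomic absorption spectroscopy, and results are given as percent inhibition.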

Row | SMILES | inhibition (INH)
40 | CC(=O)N1CCCC1(Cc1ccccc1)C(=O)OCc1ccccc1 (racemic) | 44%

Same assay, conditions: Canis lupus familiaris, MDCK, 0.75 h

Row | SMILES | inhibition at 100 µM
41 | CC(=O)N1CCCC1(Cc1ccc(C#N)cc1)C(=O)OCc1ccccc1 (centres undefined) | 31%
42 | CC(=O)N1CCCC1(Cc1cccc(S(C)(=O)=O)c1)C(=O)OCc1ccccc1 (centres undefined) | 25%
43 | CC(=O)N1CCCC1(CC1CCCCC1)C(=O)OCc1ccccc1 (centres undefined) | 39%
44 | CC(=O)N1CCCC1(Cc1ccc(C(F)(F)F)cc1)C(=O)OCc1ccccc1 (centres undefined) | 53%
45 | CC(=O)N1CCCC1(Cc1ccc(F)c(C(F)(F)F)c1)C(=O)OCc1ccccc1 (centres undefined) | 24%
46 | COc1ccc(CC2(C(=O)OCc3ccccc3)CCCN2C(C)=O)cc1 (centres undefined) | 59%
47 | CS(=O)(=O)N1CCCC1(Cc1ccccc1)C(=O)OCc1ccccc1 (centres undefined) | < 20%

Tested on: not listed separately
Assay: Clearance in Wistar rat at 1 mg/kg, iv
Assay type: ADME, organism-based
Design: dose 1 mg/kg, route intravenous
Settings: in vivo
Method in brief: as §1

Row | SMILES | clearance
48 | CC(=O)N1CCCC1(Cc1ccccc1)C(=O)OCc1ccccc1 (racemic) | 3.66 L/h/kg

Tested on: Mus musculus
Assay: Anticonvulsant activity in audiogenic mouse epilepsy model assessed as inhibition of sound-induced clonic phase of seizure up to 75 mg/kg, ip pretreated 5 mins before acoustic stimulation
Assay type: functional, organism-based
Design: dose 75 mg/kg
Settings: not given
Method in brief: as §2

Row | SMILES | Activity
49 | CC(=O)N1CCCC1(Cc1ccc(S(C)(=O)=O)cc1)C(=O)OCc1ccccc1 (stereo in doubt; 13) | inactive
